Assay results published in ChEMBL document CHEMBL5107962, “Covalent sortase A inhibitor ML346 prevents Staphylococcus aureus infection of Galleria mellonella” (RSC Med Chem, 2022).
pIC50: −log10 of the molar value. Active and inactive are the calls of the source. The rule behind the calls is not given here.

Experiments:
[1] = biological target: T1, Sortase A (Staphylococcus aureus, UniProt Q9S446); assay: Inhibition of recombinant Staphylococcus aureus sortase A deltaN24 transpeptidation expressed in Escherichia coli BL21 (DE3) cells using Abz-LPATG-Dnp as substrate preincubated for 20 mins followed by substrate addition and measured every 1 min for 15 mins by FRET assay
Method in brief: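 His-tagged enzyme purified by Ni-NTA and gel filtration. 1 µM SrtA preincubated with compound (0.05–50 µM) for 20 min at room temperature in 50 mM Tris-HCl pH 7.5, 150 mM NaCl, 5 mM CaCl2. Reaction started with 10 µM Abz-LPATG-Dnp, read at ex 309/em 420 nm. IC50 from a sigmoidal dose–response fit; triplicates, two experiments.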

[2] = biological target: T1, Sortase A; assay: Irreversible inhibition of recombinant Staphylococcus aureus sortase A deltaN24 expressed in Escherichia coli BL21(DE3) cells using Abz-LPATG-Dnp as substrate preincubated for 40 mins followed by substrate addition and measured every 1 min for 15 mins by FRET-based assay
Method in brief: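 SaSrtAΔN24 preincubated with compound for 10, 20, 40 or 60 min before FRET IC50 determination with Abz-LPATG-Dnp in Tris pH 7.5, NaCl, CaCl2 buffer.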

[3] = system: Streptococcus pyogenes; assay: Irreversible inhibition of recombinant Streptococcus pyogenes sortase A deltaN81 expressed in Escherichia coli BL21(DE3) cells using Abz-LPATG-Dnp as substrate assessed as Kinact/Ki ratio preincubated for 60 mins followed by substrate addition and measured every 1 min for 15 mins by fluorescence intensity based assay; conditions: time 75.0 min
Method in brief: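 Variable inhibitor concentrations incubated with SaSrtAΔN24 or SpSrtAΔN81 for different times, followed by FRET enzyme kinetics with Abz-LPATG-Dnp. kobs fitted as kinact × [I]/(KI + [I]) to give kinact and KI.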

[4] = Selectivity ratio of Kinact for irreversible inhibition of recombinant Staphylococcus aureus sortase A deltaN24 expressed in Escherichia coli BL21(DE3) cells to Kinact for irreversible inhibition of recombinant Streptococcus pyogenes sortase A deltaN81 expressed in Escherichia coli BL21(DE3) cells
[5] = system: Staphylococcus aureus; assay: Anti-virulence activity against Staphylococcus aureus Newman assessed as decrease in SpA display on cell envelope at 25 to 200 uM by Western blot analysis; assay type: functional, organism-based; conditions: dose 25-200 µM
Method in brief: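 S. aureus overnight culture diluted 1:1000 in TSB and grown with inhibitor until A600 3.0. Washed cells treated with 10 µg mL-1 lysostaphin in PBS for 15 min at 37 °C. Supernatant (cell-wall anchored proteins) run on SDS-PAGE and immunoblotted for SpA, with ClpP as loading control. Three independent experiments.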

[6] = Toxicity in Galleria mellonella larvae assessed as creamy colour appearance measured after 120 hrs
Method in brief: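 G. mellonella larvae (2-2.5 cm, creamy), starved 24 h, injected with 10 µL compound in vehicle (5% DMSO, 20% PEG300, 75% PBS with 6.6% solutol HS-15). Kept at 37 °C; survival and appearance recorded over 120 h with photography. Three independent experiments.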

[7] = system: Staphylococcus aureus; assay: Anti-infectivity against Staphylococcus aureus Newman infected in Galleria mellonella larvae assessed as survival rate at 25 mg/kg and measured after 120 hrs; assay type: functional
Method in brief: (§1)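 G. mellonella larvae (2-2.5 cm, creamy), starved 24 h at room temperature. S. aureus grown in TSB to A600 1.0, washed and resuspended in PBS, premixed with compound in vehicle (5% DMSO, 20% PEG300, 75% PBS with 6.6% solutol HS-15). Injected into last proleg at about 1 × 10^6 CFU/larva (Newman) or 1 × 10^7 CFU/larva (USA300). Groups of 15 kept at 37 °C, survival recorded 120 h, Mantel–Cox test.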

[8] = system: Staphylococcus aureus; assay: Anti-infectivity against methicillin-resistant Staphylococcus aureus USA300 infected in Galleria mellonella larvae assessed as survival at 12.5 mg/kg and measured after 120 hrs; assay type: functional, organism-based; method in brief: as §1

COc1ccc(/C=C/C=C2C(=O)NC(=O)NC2=O)cc1
pIC50 [1]: 6.43 | pIC50 [2]: 6.40 | Ratio [3]: 0.064 µM⁻¹ min⁻¹ | Ratio [4]: 4 | Activity [5]: Active | Activity [6]: Non-Toxic | Activity [7]: 46.7% | Activity [8]: Active
